RGS4-Gao reg = modulates binding of RGS4 to human Galphao; P09471; Multiplexed bead flow cytometry; actives lie on both sides; binding response (% of control), % at 10 µM; 0.33% of 220,000 active; in the data active means binding response below about 49% or above about 150%; inactive means in between;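 further: fluorescent Galphao activated with aluminum fluoride binding bead-coupled RGS4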
RGS7-Gao reg = human RGS7-Galphao interaction regulation; binding response (% of control), % at 10 µM; P09471; 0.35% of 220,000 active; Multiplexed bead flow cytometry, RGS7-Galphao binding; actives lie on both sides; in the data active means binding response below about 49% or above about 150%; inconclusive means no clear call, values can overlap the other calls; inactive means in between;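 further: fluorescent Galphao held in activated GDP-AlF4 state binding bead-coupled RGS7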
RGS8-Gao reg = regulators of human RGS8-Galphao interaction. P09471. multiplexed bead flow cytometry, RGS8-Galphao binding; actives lie on both sides. response (percent of control binding), % at 10 µM. 0.34% of 220,000 active. AID 1423; in the data active means response below about 60% or above about 140%; inactive means in between;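 further: Galphao activated as the GDP aluminium fluoride complex binding bead-coupled RGS8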
RGS16-Gao = RGS16-Galphao interaction regulator (human) | bead-based flow cytometry RGS16-Galphao binding, fluorescence; actives lie on both sides | binding response (% of control), % at 10 µM | 0.38% of 220,000 active | AID 1441;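 further: Galphao activated by GDP with aluminum fluoride before binding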
ABCB1 block = blocks JC-1 efflux by human ABCB1 transporter | CCRF-Adr cells, flow cytometry | 0.067% of 190,000 active | inhibition, % at 6.6 µM | P08183; in the data active means inhibition above about 40%;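 further: higher value means more JC-1 retained so stronger ABCB1 efflux block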
ABCG2 block = human ABCG2 inhibition, ABCB1 as counter-screen. 0.1% of 190,000 active. inhibition, % at 6.6 µM. IgMXP3 cells, JC-1 efflux, flow cytometry. Q9UNQ0;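 active means inhibition above 80%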
Target sequence (Q9UNQ0 whole entry, looked up): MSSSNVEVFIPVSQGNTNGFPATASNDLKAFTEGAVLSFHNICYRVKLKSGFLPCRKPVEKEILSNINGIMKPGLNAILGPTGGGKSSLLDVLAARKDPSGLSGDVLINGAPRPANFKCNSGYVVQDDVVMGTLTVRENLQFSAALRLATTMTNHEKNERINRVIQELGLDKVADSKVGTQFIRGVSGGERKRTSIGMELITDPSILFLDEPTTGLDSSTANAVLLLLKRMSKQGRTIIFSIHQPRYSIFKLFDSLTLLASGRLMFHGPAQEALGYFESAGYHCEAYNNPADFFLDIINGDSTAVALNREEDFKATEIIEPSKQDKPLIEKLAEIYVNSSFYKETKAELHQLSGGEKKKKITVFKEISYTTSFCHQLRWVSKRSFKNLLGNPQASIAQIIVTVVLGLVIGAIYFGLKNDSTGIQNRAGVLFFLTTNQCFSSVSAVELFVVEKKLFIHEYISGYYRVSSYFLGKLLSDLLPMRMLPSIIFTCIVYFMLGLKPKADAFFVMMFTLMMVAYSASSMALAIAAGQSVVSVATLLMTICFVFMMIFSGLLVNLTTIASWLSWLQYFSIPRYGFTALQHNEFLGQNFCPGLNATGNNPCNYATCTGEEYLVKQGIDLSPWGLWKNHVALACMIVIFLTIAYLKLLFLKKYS
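Test system: IgMXP3 cells (ABCG2) mixed with DDAO far-red-labelled CCRF-Adr cells (ABCB1). Reagent: JC-1 transporter substrate. Compound dosing: single test compound dose, 6.6 µM final. Times: 10 min compound exposure, 25 °C. Detection: flow cytometry of retained JC-1 fluorescence. Read-out basis: efflux inhibition in percent versus controls. Controls: nicardipine and DMSO wells.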
RGS-Gao = RGS4-Galphao interaction regulator (human); shares compounds with RGS16-Gao; multiplexed bead flow cytometry, RGS–Galpha-o binding; RGS4–Galpha-o binding response, % at 10 µM; 99% of 1,600 active; AID 1504;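 further: fluorescently labeled Galpha-o bound to GDP with aluminium fluoride binding biotinylated RGS beads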
Avidin counter = biotin-avidin bead binding disruption counter-screen | shares compounds with RGS16-Gao | AID 1783 | inhibition, % at 10 µM | 1,700 tested, under 10 active | streptavidin beads, fluorescein-biotin binding, flow cytometry;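 active means inhibition above 50%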;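 further: median green fluorescence of gated singlet beads compared with DMSO control wells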
RGS8-Gao confirm = RGS8-Galphao interaction regulation, single point confirmation | shares compounds with RGS16-Gao | bead-based flow cytometry RGS8-Galphao binding, fluorescence; actives lie on both sides | binding response (% of control), % at 10 µM | 3% of 1,700 active | AID 1836; in the data active means binding response below about 72% or above about 130%; inactive means in between;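 further: Galphao activated as GDP AlF4 complex before binding bead RGS8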
RGS7-Gao single = confirmation of regulators of human RGS7-Galphao interaction. bead-based flow cytometry RGS7-Galphao binding; actives lie on both sides. shares compounds with RGS16-Gao. response (percent of control binding), % at 10 µM. 7.8% of 1,700 active; in the data active means response below about 75% or above about 130%; inactive means in between;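 further: fluorescent Galphao activated with GDP and aluminum fluoride binding bead-coupled RGS7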
RGS16-Gao conf = RGS16-Galphao interaction regulation, single point confirmation. shares compounds with RGS16-Gao. bead-based flow cytometry, RGS16-Galphao binding; actives lie on both sides. response (% of control binding), % at 10 µM. 4% of 1,700 active. AID 1838; in the data active means response below about 74% or above about 130%; inactive means in between;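 further: Galphao activated as the GDP aluminium fluoride complex binding bead-coupled RGS16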
RGS4-Gao confirm = RGS4-Galphao interaction regulation, single point confirmation | binding response (% of control), % at 10 µM | shares compounds with RGS16-Gao | 4% of 1,700 active | RGS4-Galphao binding, multiplexed bead flow cytometry; actives lie on both sides; in the data active means binding response below about 74% or above about 130%; inactive means in between
RGS19-Gao single = RGS19-Galphao interaction regulation, single point confirmation; shares compounds with RGS16-Gao; bead-based flow cytometry RGS19-Galphao binding; actives lie on both sides; response (percent of control binding), % at 10 µM; 5% of 1,700 active; AID 1841; in the data active means response below about 50% or above about 160%; inactive means in between
Each line names hits and unclear results; the compound was inactive in the other large screens (follow-up assays come after a bar, where shown); [ ] = another dose, or the depositor's remark. Shown are actives, neighbours in structure and some others; about 0.9% of the full set was active somewhere. Unless noted, how the calls were made is not given here.

Cn1c2c(c(=O)n(C)c1=O)CN(Cc1ccc3c(c1)OCO3)CN2	RGS16-Gao 222[activator] | RGS-Gao 104 | Avidin counter inactive | RGS8-Gao confirm inactive | RGS7-Gao single inactive | RGS16-Gao conf inactive | RGS4-Gao confirm inactive | RGS19-Gao single inactive
O=C(CO/N=C/c1ccccc1O)N1CCc2ccccc21	RGS16-Gao 191[activator] | RGS-Gao 114 | Avidin counter inactive | RGS8-Gao confirm inactive | RGS7-Gao single inactive | RGS16-Gao conf inactive | RGS4-Gao confirm inactive | RGS19-Gao single inactive
COc1ccccc1NC(=O)c1csc2c1CCCC2	none
CCOC(=O)c1cccnc1NC(=O)c1ccccc1	none
COc1cc(C(=O)N2CCC(O)(c3ccccc3)CC2)cc(OC)c1OC	none (no result: RGS4-Gao reg, RGS7-Gao reg, RGS8-Gao reg, RGS16-Gao) | Avidin counter inactive | RGS8-Gao confirm inactive | RGS7-Gao single inactive | RGS16-Gao conf inactive | RGS4-Gao confirm inactive | RGS19-Gao single inactive
NS(=O)(=O)c1ccc(N/N=C/c2ccc(O)c(O)c2O)c([N+](=O)[O-])c1	RGS7-Gao reg inconclusive, RGS8-Gao reg 39, RGS16-Gao 20 (no result: ABCB1 block, ABCG2 block) | RGS-Gao 69 | Avidin counter inactive | RGS8-Gao confirm 43 | RGS7-Gao single 35 | RGS16-Gao conf 42 | RGS4-Gao confirm 71 | RGS19-Gao single -0.4
Nc1nnc(SCC(=O)OCC(=O)NC2CCCCC2)s1	none
COc1ccc(-c2nnc(SCC(=O)c3[nH]c(C)c(C(C)=O)c3C)o2)cc1	RGS4-Gao reg 175[activator], RGS16-Gao 180[activator] | Avidin counter inactive | RGS8-Gao confirm inactive | RGS7-Gao single inactive | RGS16-Gao conf inactive | RGS4-Gao confirm inactive | RGS19-Gao single inactive
CC1(CC(=O)N/N=C/c2ccc(-c3cccc(C(F)(F)F)c3)o2)OCCO1	RGS4-Gao reg 169.4[activator], RGS7-Gao reg 261.7[activator], RGS16-Gao 204.2[activator] | Avidin counter inactive | RGS8-Gao confirm inactive | RGS7-Gao single inactive | RGS16-Gao conf inactive | RGS4-Gao confirm inactive | RGS19-Gao single inactive
Cc1cc(N)ccc1N1CCCC1	RGS8-Gao reg 54 | RGS-Gao 58
Cc1cc(NC(=O)c2ccccc2F)n(-c2nc3ccccc3[nH]2)n1	none
Cc1cc(C)c2c(CC(=O)NC(C)C)coc2c1	RGS8-Gao reg 151[activator] | RGS-Gao 141 | Avidin counter inactive | RGS8-Gao confirm inactive | RGS7-Gao single inactive | RGS16-Gao conf inactive | RGS4-Gao confirm inactive | RGS19-Gao single inactive
O=Cc1ccc(-c2ccc(Cl)cc2Cl)[nH]1	RGS4-Gao reg 26.1, RGS7-Gao reg 16.3, RGS8-Gao reg 26.2, RGS16-Gao 15.0 | Avidin counter inactive | RGS8-Gao confirm inactive | RGS7-Gao single inactive | RGS16-Gao conf inactive | RGS4-Gao confirm inactive | RGS19-Gao single inactive
O=C(Nc1nnc(CCS(=O)(=O)c2ccc3ccccc3c2)s1)c1ccc([N+](=O)[O-])cc1	none
Cc1cccc(C(=O)N[C@H](C(=O)Nc2ccc(C)c(S(=O)(=O)N(C)C)c2)C(C)C)c1	none
CC1=CC(C)(C)Nc2ccccc21	RGS16-Gao 13 | RGS-Gao 77 | Avidin counter inactive | RGS8-Gao confirm inactive | RGS7-Gao single inactive | RGS16-Gao conf inactive | RGS4-Gao confirm inactive | RGS19-Gao single inactive
O=C(O)COc1ccccc1/C=N/NC(=O)CSc1nc2ccccc2n1Cc1ccccc1Cl	RGS7-Gao reg inconclusive (no result: ABCB1 block, ABCG2 block)
Cc1ccsc1/C=N/n1c(-c2cc(-c3ccccc3)n[nH]2)n[nH]c1=S	RGS7-Gao reg inconclusive (no result: ABCB1 block, ABCG2 block)
CCOC(=O)c1cnc2c(c(C)nn2CC)c1NCCN1CCOCC1	none
CC1CC(C)CN(C(=O)C(C)N(C)CC(=O)Nc2ccc(Cl)cc2)C1 (configuration not stated)	none
Cc1ccc(OCC(=O)N/N=C/C=C/c2ccco2)cc1C	RGS8-Gao reg 60, RGS16-Gao 3.6 | RGS-Gao 67 | Avidin counter inactive | RGS8-Gao confirm inactive | RGS7-Gao single inactive | RGS16-Gao conf inactive | RGS4-Gao confirm inactive | RGS19-Gao single inactive
Cc1nn(CCCC(=O)N2CCN(c3ccc(F)cc3)CC2)c(C)c1[N+](=O)[O-]	RGS4-Gao reg 25, RGS7-Gao reg 19, RGS8-Gao reg 18, RGS16-Gao 15 | Avidin counter inactive | RGS8-Gao confirm inactive | RGS7-Gao single inactive | RGS16-Gao conf inactive | RGS4-Gao confirm inactive | RGS19-Gao single inactive
COCCNc1ccnc2c(Cl)cccc12	none
CCC(C)(C)NC(=O)C(c1ccc(F)cc1)N(Cc1ccccc1)C(=O)c1cnccn1 (configuration not stated)	RGS7-Gao reg inconclusive
Cc1cc(C(=O)CSc2nnc(-c3ccccc3)n2Cc2ccc3c(c2)OCO3)c(C)n1C	none
CCSC(C)CC1CC(=O)CC(=O)C1 (configuration not stated)	none (no result: RGS4-Gao reg, RGS7-Gao reg, RGS8-Gao reg, RGS16-Gao) | Avidin counter inactive | RGS8-Gao confirm inactive | RGS7-Gao single inactive | RGS16-Gao conf inactive | RGS4-Gao confirm inactive | RGS19-Gao single inactive
Cc1cc(C)c(NS(=O)(=O)c2ccc(Cl)c(C(=O)O)c2)c(C)c1	none
N/C(=N\OC(=O)COc1ccc2ccccc2c1Br)c1ccncc1	RGS7-Gao reg inconclusive
Cc1ccc(S(=O)(=O)NCCc2nnc3ccc(SCC(=O)Nc4nc5ccccc5s4)nn23)cc1	RGS16-Gao 177.3[activator] | RGS-Gao 104.8 | Avidin counter inactive | RGS8-Gao confirm inactive | RGS7-Gao single inactive | RGS16-Gao conf inactive | RGS4-Gao confirm inactive | RGS19-Gao single inactive
CC(C)NC(=O)NC(=O)CSc1nncs1	none

Bioassay records (PubChem BioAssay)
